Reference: ChEMBL document CHEMBL1149787, “Synthesis and cannabinoid activity of 1-substituted-indole-3-oxadiazole derivatives: novel agonists for the CB1 receptor” (Eur J Med Chem, 2008)
The source made the active and inactive calls. No cut-off for these calls is given here.

Tests used:
Cannabinoid receptor 1 [1] = biological target: Cannabinoid receptor 1 (Rattus norvegicus, UniProt P20272); assay: (§1) Displacement of [3H]SR141716A from CB1 receptor in Sprague-Dawley rat cerebellum membrane; format: tissue-based
[2] = biological target: Cannabinoid receptor 1 (Mus musculus) (UniProt P47746); assay: Agonist activity at CB1 receptor in electrically-stimulated Swiss mouse vas deferens at 1.0 uM; format: functional, tissue-based
Method in brief: (§2)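 Electrically stimulated mouse vas deferens. Prostatic end tied between parallel field electrodes, epididymal end attached to an isometric force transducer. Tissue stretched by 0.5 g force, equilibrated 10 min, then stimulated with trains of three pulses (4 Hz, 0.5 ms, 100 V) every 20 s. Effect taken as % decrease of pre-drug twitch force; single concentrations expressed relative to vehicle.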

[3] = biological target: T1, Cannabinoid receptor 2 (Rattus norvegicus) (UniProt Q9QZN9); assay: (§3) Displacement of [3H]WIN-55212-2 from CB2 receptor in Sprague-Dawley rat spleen membrane; format: cell membranes
T1 sequence (whole entry): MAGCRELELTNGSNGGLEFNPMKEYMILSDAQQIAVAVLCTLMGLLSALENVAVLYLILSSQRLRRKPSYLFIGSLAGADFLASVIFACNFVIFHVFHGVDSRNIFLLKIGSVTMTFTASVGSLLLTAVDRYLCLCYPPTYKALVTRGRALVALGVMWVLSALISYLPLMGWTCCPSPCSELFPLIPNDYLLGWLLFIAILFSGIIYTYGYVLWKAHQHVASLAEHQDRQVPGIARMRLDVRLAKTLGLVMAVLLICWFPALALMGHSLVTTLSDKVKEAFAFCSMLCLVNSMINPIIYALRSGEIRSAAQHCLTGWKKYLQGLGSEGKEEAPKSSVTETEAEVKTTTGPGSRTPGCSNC

Cannabinoid receptor 1 [4] = biological target: Cannabinoid receptor 1 (Homo sapiens, UniProt P21554); assay: Agonist activity at CB1 receptor; format: functional
Cannabinoid receptor 2 [5] = biological target: Cannabinoid receptor 2 (Homo sapiens, UniProt P34972); assay: Activity at CB2 receptor
[6] = Selectivity for CB2 receptor over CB1 receptor
Cannabinoid receptor 2 [7] = biological target: T2, Cannabinoid receptor 2 (Rattus norvegicus, UniProt Q9QZN9); assay: as §3; format: cell membranes
T2 sequence (Q9QZN9 whole entry): T1 sequence (whole entry)

[8] = biological target: Cannabinoid receptor 1 (Mus musculus) (UniProt P47746); assay: Agonist activity at CB1 receptor in electrically-stimulated Swiss mouse vas deferens; format: functional, tissue-based; method in brief: as §2
[9] = biological target: T1, Cannabinoid receptor 2 (Rattus norvegicus); assay: Displacement of [3H]WIN-55212-2 from CB2 receptor in Sprague-Dawley rat spleen membrane at 10 uM; format: cell membranes
Method in brief: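 Spleen membranes from Sprague Dawley rats (supernatant spun at 23,800g, pellet kept) in tris-HCl pH 7.4 with MgCl2 and EGTA. 30.0 µg protein per tube with 1.0 mg/mL BSA, 0.2 nM [3H]WIN-55,212-2 and test drug, triplicate, 30 °C for 90 min. Nonspecific binding defined with 1.0 µM unlabelled WIN-55,212-2. Filtration, scintillation counting, nonlinear regression; means of at least four estimates.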

[10] = biological target: Cannabinoid receptor 1 (Rattus norvegicus) (UniProt P20272); assay: as §1; format: tissue-based
Chain of Cannabinoid receptor 1 (Rattus norvegicus) (P20272 whole entry): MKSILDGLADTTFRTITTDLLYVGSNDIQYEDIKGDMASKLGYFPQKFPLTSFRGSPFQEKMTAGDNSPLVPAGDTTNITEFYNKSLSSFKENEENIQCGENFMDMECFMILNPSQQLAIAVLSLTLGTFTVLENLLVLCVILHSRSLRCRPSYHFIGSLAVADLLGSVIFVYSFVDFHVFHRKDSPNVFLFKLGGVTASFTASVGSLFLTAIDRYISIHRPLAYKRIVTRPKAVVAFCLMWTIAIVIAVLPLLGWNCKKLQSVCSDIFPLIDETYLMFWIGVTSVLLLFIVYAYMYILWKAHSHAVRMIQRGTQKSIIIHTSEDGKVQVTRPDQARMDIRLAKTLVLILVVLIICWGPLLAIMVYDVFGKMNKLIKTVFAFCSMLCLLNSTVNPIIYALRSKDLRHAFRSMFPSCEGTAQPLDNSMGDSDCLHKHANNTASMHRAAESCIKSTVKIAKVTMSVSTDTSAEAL

Chain of Cannabinoid receptor 1 (Mus musculus) (P47746 whole entry): as the sequence (P20272 whole entry) above, with E95D counted along it
Chain of Cannabinoid receptor 1 (Rattus norvegicus, UniProt P20272) (P20272 whole entry): as the sequence (P20272 whole entry) above
Chain of Cannabinoid receptor 1 (Homo sapiens, UniProt P21554) (P21554 whole entry): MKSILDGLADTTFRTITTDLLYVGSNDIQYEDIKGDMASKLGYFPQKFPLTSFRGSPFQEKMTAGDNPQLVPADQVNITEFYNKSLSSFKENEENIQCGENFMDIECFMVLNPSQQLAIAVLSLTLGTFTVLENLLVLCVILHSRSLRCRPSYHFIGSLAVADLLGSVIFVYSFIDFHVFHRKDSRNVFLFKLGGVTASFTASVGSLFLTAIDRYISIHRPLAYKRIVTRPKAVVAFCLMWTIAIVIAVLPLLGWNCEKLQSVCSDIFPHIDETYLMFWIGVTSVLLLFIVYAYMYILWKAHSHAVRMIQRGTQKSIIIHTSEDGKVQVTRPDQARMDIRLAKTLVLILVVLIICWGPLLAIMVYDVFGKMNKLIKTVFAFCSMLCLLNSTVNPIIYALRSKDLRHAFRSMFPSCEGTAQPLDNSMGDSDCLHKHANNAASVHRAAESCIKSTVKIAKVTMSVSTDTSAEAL
Chain of Cannabinoid receptor 2 (Homo sapiens, UniProt P34972) (P34972 whole entry): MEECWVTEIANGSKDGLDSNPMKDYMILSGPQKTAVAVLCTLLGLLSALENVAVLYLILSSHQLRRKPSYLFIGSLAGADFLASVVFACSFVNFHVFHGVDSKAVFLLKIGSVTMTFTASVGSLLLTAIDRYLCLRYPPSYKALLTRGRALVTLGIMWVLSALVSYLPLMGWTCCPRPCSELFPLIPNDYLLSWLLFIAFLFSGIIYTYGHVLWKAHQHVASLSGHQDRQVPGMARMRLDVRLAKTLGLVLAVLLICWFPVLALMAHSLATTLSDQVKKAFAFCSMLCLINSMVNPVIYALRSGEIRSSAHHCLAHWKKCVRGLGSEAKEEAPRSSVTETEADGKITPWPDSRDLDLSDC

| SMILES | IC50 (Cannabinoid receptor 1 [1]) | inhibition [2] | further results |
| --- | --- | --- | --- |
| c1csc(Cc2noc(-c3cn(CCN4CCOCC4)c4ccccc34)n2)c1 | 6.8 µM | 81% | – |
| Brc1ccc(Cc2noc(-c3cn(CCN4CCOCC4)c4ccccc34)n2)cc1 | 6.2 µM | 58% | – |
| c1ccc(CCc2noc(-c3cn(CCN4CCOCC4)c4ccccc34)n2)cc1 | 6.8 µM | 90% | – |
| O=C(O)CCCCn1cc(-c2nc(Cc3ccc4ccccc4c3)no2)c2ccccc21 | – | 53.6% | – |
| CC(=O)Oc1cn(CCN2CCOCC2)c2ccccc12 | – | 81.8% | – |
| O=C(Cn1cc(-c2nc(-c3ccccc3)no2)c2ccccc21)N1CCOCC1 | – | -5.29% | Activity [3]: inactive |
| CCCCC(C)(C)c1cc(O)c2c(c1)OC(C)(C)[C@H]1CC=C(CO)C[C@H]21 | 3.22 µM | – | – |
| COc1ccc(C(=O)c2c(C)n(CCN3CCOCC3)c3ccccc23)cc1 [PRAVADOLINE] | – | – | IC50 (Cannabinoid receptor 1 [4]): 0.453 µM |
| c1ccc2cc(Cc3noc(-c4cn(CCN5CCOCC5)c5ccccc45)n3)ccc2c1 | – | 95.6% | – |
| O=C(c1nc(Cc2ccccc2)no1)c1cn(CCN2CCOCC2)c2ccccc12 | – | 22.4% | – |
| O=C(c1nc(-c2ccccc2)no1)c1cn(CCN2CCOCC2)c2ccccc12 | – | 44.3% | Activity [3]: inactive |
| Cc1c(CCN2CCOCC2)c2ccccc2n1C(=O)c1cccc2ccccc12 | – | – | Ki (Cannabinoid receptor 2 [5]): 0.0085 µM; Selectivity ratio [6]: 160 |
| c1ccc(Cc2noc(-c3cn(CCN4CCOCC4)c4ccccc34)n2)cc1 | 2.62 µM | – | IC50 (Cannabinoid receptor 2 [7]): 1.1 µM; agonist potency (pEC50) [8]: 7 |
| CCCCCn1cc(-c2nc(Cc3ccccc3)no2)c2ccccc21 | 8.8 µM | 100% | – |
| c1ccc(-c2ccc(-c3noc(-c4cn(CCN5CCOCC5)c5ccccc45)n3)cc2)cc1 | 1.52 µM | 11.4% | inhibition [9]: 14% |
| CCOC(=O)CCCCn1cc(-c2nc(Cc3ccc4ccccc4c3)no2)c2ccccc21 | – | 41.6% | – |
| O=C1NC(Cn2cc(-c3nc(Cc4ccccc4)no3)c3ccccc32)CO1 (stereo unspecified) | 6.1 µM | 15.8% | – |
| COc1ccc2c(c1)c(CCN1CCOCC1)c(C)n2C(=O)c1cccc(Cl)c1Cl | – | – | Selectivity ratio [6]: 160 |
| c1ccc(-c2noc(-c3cn(CCN4CCOCC4)c4ccccc34)n2)cc1 | 0.25 µM | – | IC50 (Cannabinoid receptor 2 [7]): 4.03 µM; agonist potency (pEC50) [8]: 6.47 |
| c1ccc(Cc2noc(-c3cn(CCN4CCCC4)c4ccccc34)n2)cc1 | – | – | agonist potency (pEC50) [8]: 7.2 |
| Clc1ccccc1Cc1noc(-c2cn(CCN3CCOCC3)c3ccccc23)n1 | 7.4 µM | 95% | – |
| COc1ccc(Cc2noc(-c3cn(CCN4CCOCC4)c4ccccc34)n2)cc1 | – | 39.2% | – |
| COc1ccc(C(=O)c2c3n(c4ccccc24)C(CN2CCOCC2)CC3)cc1 (stereo unspecified) | – | – | IC50 (Cannabinoid receptor 1 [4]): 0.00032 µM |
| O=C(Cn1cc(-c2nc(Cc3ccccc3)no2)c2ccccc21)N1CCOCC1 | – | 17% | Activity [3]: inactive |
| c1ccc(Cc2noc(-c3cn(CCN4CCOCC4)cn3)n2)cc1 | – | 46.8% | Activity [10]: inactive |
| O=C(Cn1cc(-c2nc(Cc3ccccc3Cl)no2)c2ccccc21)N1CCOCC1 | – | – | Activity [10]: inactive |
| c1ccc2cc(Cc3noc(-c4cn(CCN5CCCC5)c5ccccc45)n3)ccc2c1 | – | 78.6% | – |
| c1ccc(Cc2noc(-c3cn(CCN4CCCCC4)c4ccccc34)n2)cc1 | 5.6 µM | – | agonist potency (pEC50) [8]: 5.6 |
